From ChEMBL document CHEMBL4177542, “A New Combination of a Pleuromutilin Derivative and Doxycycline for Treatment of Multidrug-Resistant Acinetobacter baumannii” (J Med Chem, 2017)
In brackets after ≈: the same amount, converted by molar mass.

Key:
[1] = test system: Escherichia coli; experiment: Growth inhibition of Escherichia coli ATCC 10798 after 48 hrs by resazurin dye based microdilution method; assay type: functional; conditions: ATCC 10798, 48 h
Summary of the method: (§1)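 Broth microdilution in tryptic soy broth. Mid-log cultures (OD600 0.5) treated with serial dilutions from a DMSO stock (1 mg per 100 μL) for 48 h at 37 °C. Resazurin (stock 0.02%) then added for 1 h at 37 °C. MIC is the lowest concentration staying blue; MBC is blue retained over 4 h (99.9% kill), with CFU plating when needed.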

[2] = test system: Acinetobacter baumannii; experiment: Potentiation of doxycycline-induced antimicrobial activity against Acinetobacter baumannii ATCC 19606 at 1.56 ug/ml in presence of 0.025 ug/ml doxycycline by microdilution broth checkerboard method; assay type: functional, ATCC 19606 = CIP 70.34 = JCM 6841
Summary of the method: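 A. baumannii ATCC 19606 in a broth microdilution checkerboard with doxycycline, 96 concentration combinations. ΣFIC = C_A/MIC_A + C_B/MIC_B, taken for wells at the growth/no-growth interface; ΣFIC <0.5 counts as synergy.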

[3] = test system: Klebsiella pneumoniae; experiment: Growth inhibition of Klebsiella pneumoniae ATCC 8047 after 48 hrs by resazurin dye based microdilution method; assay type: functional; conditions: ATCC 8047, 48 h; summary of the method: as §1
[4] = test system: Escherichia coli; experiment: Synergistic antibacterial activity against Escherichia coli ATCC 10798 at 2:1 compound to doxycycline ratio after 48 hrs by resazurin dye based microdilution broth checkerboard method; assay type: functional; conditions: ATCC 10798, 48 h
Summary of the method: (§2)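 Checkerboard broth microdilution of drug pairs in tryptic soy broth on mid-log cultures (OD 0.5), 48 h at 37 °C. Growth read by resazurin (pink growth, blue no growth). MBC is blue retained over 4 h, CFU plating where needed. ΣFIC = C_A/MIC_A + C_B/MIC_B, taken at the growth/no-growth interface wells; ΣFIC <0.5 counts as synergy.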

[5] = test system: Acinetobacter baumannii; experiment: Growth inhibition of multidrug-resistant Acinetobacter baumannii ATCC BAA 18002 after 48 hrs by resazurin dye based broth microdilution method; assay type: functional; conditions: ATCC BAA 18002, 48 h; summary of the method: as §1
[6] = test system: Pseudomonas aeruginosa; experiment: Synergistic bactericidal activity against Pseudomonas aeruginosa ATCC 27853 at 60:1 compound to doxycycline ratio after 48 hrs by resazurin dye based microdilution broth checkerboard method; assay type: functional; conditions: ATCC 27853, 48 h, read-out: MBC99.9; summary of the method: as §2
[7] = test system: Klebsiella pneumoniae; experiment: Synergistic antibacterial activity against Klebsiella pneumoniae ATCC 8047 at 2:1 compound to doxycycline ratio after 48 hrs by resazurin dye based microdilution broth checkerboard method; assay type: functional; conditions: ATCC 8047, 48 h
Summary of the method: (§3)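 Microdilution broth checkerboard of the compound combined with doxycycline, using the resazurin broth method (48 h, 37 °C, blue = no growth). ΣFIC = C_A/MIC_A + C_B/MIC_B, taken at the growth–no growth interface wells; ΣFIC below 0.5 is scored as synergy. MBC for the fixed-ratio combinations read as the 4 h resazurin endpoint.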

[8] = test system: Escherichia coli; experiment: Synergistic bactericidal activity against Escherichia coli ATCC 10798 at 35:1 compound to doxycycline ratio after 48 hrs by resazurin dye based microdilution broth checkerboard method; assay type: functional; conditions: ATCC 10798, 48 h, read-out: MBC99.9; summary of the method: as §2
[9] = test system: Staphylococcus aureus; experiment: Bactericidal activity against Staphylococcus aureus ATCC 25923 after 48 hrs by resazurin dye based microdilution method; assay type: functional; conditions: ATCC 25923, 48 h, read-out: MBC99.9; summary of the method: as §1
[10] = test system: Pseudomonas aeruginosa; experiment: Synergistic bactericidal activity against Pseudomonas aeruginosa ATCC 27853 at 35:1 compound to doxycycline ratio after 48 hrs by resazurin dye based microdilution broth checkerboard method; assay type: functional; conditions: ATCC 27853, 48 h, read-out: MBC99.9; summary of the method: as §2
[11] = test system: Acinetobacter baumannii; experiment: Synergistic antibacterial activity against Acinetobacter baumannii ATCC 19606 at 35:1 compound to doxycycline ratio after 48 hrs by resazurin dye based microdilution broth checkerboard method; assay type: functional; conditions: ATCC 19606 = CIP 70.34 = JCM 6841, 48 h; summary of the method: as §3
[12] = test system: Acinetobacter baumannii; experiment: Synergistic antibacterial activity against Acinetobacter baumannii ATCC 19606 infected in C57BL/6 mouse assessed as survival rate at compound to doxycycline ratio of 35:1 at 4 mg/kg, ip administered as single dose measured for 5 days (reference value: <20%); assay type: functional; conditions: ATCC 19606 = CIP 70.34 = JCM 6841, ip, 120 h
Summary of the method: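 C57BL/6 mice (n = 5 per group; 4 untreated controls) infected intraperitoneally with A. baumannii ATCC19606 grown at 37 °C and collected by centrifugation, at a dose giving 75% death. Single intraperitoneal dose (2 to 60 mg/kg) given 1 h after infection. Mice monitored for 5 days, with death as the end point; survival rate recorded.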

[13] = test system: Mycobacterium tuberculosis; experiment: Synergistic bactericidal activity against Mycobacterium tuberculosis H37Rv at 2:1 compound to doxycycline ratio after 48 hrs by resazurin dye based microdilution broth checkerboard method; assay type: functional; conditions: read-out: MBC99.9
[14] = test system: Klebsiella pneumoniae; experiment: Synergistic bactericidal activity against Klebsiella pneumoniae ATCC 8047 at 60:1 compound to doxycycline ratio after 48 hrs by resazurin dye based microdilution broth checkerboard method; assay type: functional; conditions: ATCC 8047, 48 h, read-out: MBC99.9; summary of the method: as §2
[15] = test system: Klebsiella pneumoniae; experiment: Synergistic antibacterial activity against Klebsiella pneumoniae ATCC 8047 at 60:1 compound to doxycycline ratio after 48 hrs by resazurin dye based microdilution broth checkerboard method; assay type: functional; conditions: ATCC 8047, 48 h; summary of the method: as §2
[16] = test system: Klebsiella pneumoniae; experiment: Synergistic bactericidal activity against Klebsiella pneumoniae ATCC 8047 at 2:1 compound to doxycycline ratio after 48 hrs by resazurin dye based microdilution broth checkerboard method; assay type: functional; conditions: ATCC 8047, 48 h, read-out: MBC99.9; summary of the method: as §2

C=C[C@]1(C)C[C@@H](OC(=O)CSC(C)(C)CNC(=O)[C@H](N)C(C)C)[C@]2(C)[C@H](C)CC[C@]3(CC[C@@H](O)[C@H]32)[C@@H](C)[C@@H]1O
MIC [1]: 3.13 µg/mL (≈ 5.52 µM)
fractional inhibitory concentration index (FICI) [2]: 0.38
MIC [3]: < 6.25 µg/mL
MIC [4]: 0.25 µg/mL
MIC [5]: 6.25 µg/mL (≈ 11 µM)
MBC [6]: 25 µg/mL
MIC [7]: 0.78 µg/mL
MBC [8]: 1.56 µg/mL
MBC [9]: 25 µg/mL (≈ 44.1 µM)
MBC [10]: 25 µg/mL
MIC [11]: 0.4 µg/mL
survival at 4 mg/kg [12]: 100%
MBC [13]: 6.25 µg/mL
MBC [14]: 3.25 µg/mL
MIC [15]: 1.56 µg/mL
MBC [16]: 1.56 µg/mL
